Test results as given in ChEMBL document CHEMBL3997769, “Discovery and preclinical evaluation of 7-benzyl-N-(substituted)-pyrrolo[3,2-d]pyrimidin-4-amines as single agents with microtubule targeting effects along with triple-acting angiokinase inhibition as antitumor agents” (Bioorg Med Chem, 2017).

What was measured:
[1] = test system: A-431; experiment: Cytotoxicity against human A431 cells; format: functional, cell-based
[2] = test system: SF-268; experiment: Growth inhibition of human SF268 cells incubated for 48 hrs by sulforhodamine B assay; format: functional; conditions: SF-268, 48 h
[3] = test system: HCT-116; experiment: Growth inhibition of human HCT116 cells incubated for 48 hrs by sulforhodamine B assay; format: functional; conditions: HCT-116, 48 h
[4] = Inhibition of bovine brain tubulin assembly preincubated for 15 mins followed by GTP addition measured for 20 mins by spectrophotometric method; parameters: species or system Bos taurus
[5] = test system: SNB-19; experiment: Growth inhibition of human SNB19 cells incubated for 48 hrs by sulforhodamine B assay; format: functional; conditions: SNB-19, 48 h
[6] = test system: SK-OV-3; experiment: Growth inhibition of human SKOV3 cells incubated for 48 hrs by sulforhodamine B assay; format: functional; conditions: SK-OV-3, 48 h
[7] = test system: MCF7; experiment: Growth inhibition of human MCF7 cells incubated for 48 hrs by sulforhodamine B assay; format: functional; conditions: MCF7, 48 h
[8] = test system: MOLT-4; experiment: Growth inhibition of human MOLT4 cells incubated for 48 hrs by sulforhodamine B assay; format: functional; conditions: MOLT-4, 48 h
[9] = test system: NCI/ADR-RES; experiment: Growth inhibition of human NCI/ADR-RES cells incubated for 48 hrs by sulforhodamine B assay; format: functional
[10] = test system: HL-60(TB); experiment: Growth inhibition of human HL-60(TB) cells incubated for 48 hrs by sulforhodamine B assay; format: functional; conditions: HL-60, 48 h
[11] = test system: A549; experiment: Growth inhibition of human A549/ATCC cells incubated for 48 hrs by sulforhodamine B assay; format: functional; conditions: A549, 48 h
[12] = test system: Malme-3M; experiment: Growth inhibition of human MALME-3M cells incubated for 48 hrs by sulforhodamine B assay; format: functional
[13] = test system: A498; experiment: Growth inhibition of human A498 cells incubated for 48 hrs by sulforhodamine B assay; format: functional; conditions: A498, 48 h
[14] = test system: PC-3; experiment: Growth inhibition of human PC3 cells incubated for 48 hrs by sulforhodamine B assay; format: functional; conditions: PC-3, 48 h
[15] = test system: HOP-62; experiment: Growth inhibition of human HOP62 cells incubated for 48 hrs by sulforhodamine B assay; format: functional; conditions: HOP-62, 48 h
[16] = test system: HCC 2998; experiment: Growth inhibition of human HCC2998 cells incubated for 48 hrs by sulforhodamine B assay; format: functional; conditions: HCC 2998, 48 h
[17] = test system: OVCAR-8; experiment: Growth inhibition of human OVCAR8 cells incubated for 48 hrs by sulforhodamine B assay; format: functional; conditions: OVCAR-8, 48 h
[18] = test system: KM12; experiment: Growth inhibition of human KM12 cells incubated for 48 hrs by sulforhodamine B assay; format: functional; conditions: KM12, 48 h
[19] = test system: RXF 393; experiment: Growth inhibition of human RXF393 cells incubated for 48 hrs by sulforhodamine B assay; format: functional; conditions: RXF 393, 48 h
[20] = test system: MDA-MB-468; experiment: Growth inhibition of human MDA-MB-468 cells incubated for 48 hrs by sulforhodamine B assay; format: functional; conditions: MDA-MB-468, 48 h
[21] = test system: HeLa; experiment: Growth inhibition of human HeLa cells measured after 96 hrs by sulforhodamine B assay; format: functional, cell-based
Method in brief: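 Exposed 96 h to varying compound concentrations in 0.5% DMSO. Cell protein measured by sulforhodamine B; IC50 = concentration halving the increase in cell protein versus untreated cultures.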

[22] = test system: HT-29; experiment: Growth inhibition of human HT-29 cells incubated for 48 hrs by sulforhodamine B assay; format: functional; conditions: HT-29, 48 h
[23] = test system: UACC-257; experiment: Growth inhibition of human UACC257 cells incubated for 48 hrs by sulforhodamine B assay; format: functional; conditions: UACC-257, 48 h
[24] = test system: HOP-92; experiment: Growth inhibition of human HOP92 cells incubated for 48 hrs by sulforhodamine B assay; format: functional; conditions: HOP-92, 48 h
[25] = test system: M14; experiment: Growth inhibition of human M14 cells incubated for 48 hrs by sulforhodamine B assay; format: functional; conditions: M14, 48 h

`COc1ccc(N(C)c2nc(C)nc3c(Cc4ccccc4)cn(C)c23)cc1.Cl` gave an IC50 [1] of 1200 nM, a GI50 [2] of 350 nM and a GI50 [3] of 35 nM. For the same compound, the IC50 [4] was 480 nM, the GI50 [5] was 54.7 nM and the GI50 [6] was 45.4 nM. The GI50 [7] was 33.3 nM, the GI50 [8] was 50.8 nM and the GI50 [9] was 32.8 nM. For the same compound, the GI50 [10] was 26.8 nM, the GI50 [11] was 44 nM and the GI50 [12] was 17.7 nM. The GI50 [13] was 20.2 nM, the GI50 [14] was 49.6 nM and the GI50 [15] was 47.8 nM. It also gave a GI50 [16] of 71.1 nM, a GI50 [17] of 49.1 nM and a GI50 [18] of 44.5 nM. The GI50 [19] was 25.4 nM, the GI50 [20] was 30.1 nM and the IC50 [21] was 14 nM. The GI50 [22] was 35.1 nM, the GI50 [23] was 78.2 nM and the GI50 [24] was 47.1 nM. It also gave a GI50 [25] of 29.5 nM.
